Data as given in PubChem BioAssay.
Inconclusive results are not listed.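 How the source made its calls, unless noted: active means RAM network inhibition above 8.4% in each of two replicates, 3 SD over the compound average; inconclusive means above 8.4% inhibition in only one replicate; inactive means 8.4% inhibition or less in each replicate.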

Columns and labels:
[1] = OD615 S. cerevisiae growth inhibition, permissive medium, pilot counter-assay, permissive growth control for S. cerevisiae lifespan shortening project (AID 705;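 active means growth inhibition above 25% in both replicates, a cutoff set 3 SD above the mean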); conditions: OD615, 24 h, at 10 µM, hits give high values
Procedure, shortened: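 System: S. cerevisiae with engineered DeaD lifespan system. Medium: SC raffinose/galactose permissive medium. Doses: single compound dose of 10 µM, 0.25% DMSO final. Schedule: 24 h exposure, 30 °C. Measured by: OD615 turbidity read. Read-out: growth inhibition.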

[2] = Restrictive medium S. cerevisiae growth inhibition, OD615, pilot screen of yeast lifespan reduction project, restrictive growth control (AID 706;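 active means growth inhibition above a set limit, 3 SD over mean compound inhibition, in both replicates, cut at about 43% in these data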;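 further: modified DeaD lifespan yeast strain shifted to restrictive glucose medium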); conditions: OD615, 48 h, at 10 µM, hits give high values
Procedure, shortened: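 Assay system – genetically modified Saccharomyces cerevisiae, DeaD replicative lifespan assay strain · Medium – CSMM-D glucose medium · Doses – 10 µM compound, 0.25% DMSO · Times – 4 h pre-incubation, 48 h exposure at 30 °C · Signal – optical density at 615 nm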

[3] = viability gain of MRP-1-high H69AR cells under doxorubicin, pilot screen, MRP-1 activator project, CellTiter-Glo, duplicate (AID 807;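 active means viability increase at or above a cutoff of the median across tested compounds plus 3 SD, cut at about 8.5% in these data, passing the limit was not always enough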;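 further: compound pretreatment 18-22 h then 72 h combined with doxorubicin; 0% = doxorubicin alone and 100% = vehicle without doxorubicin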); conditions: H69AR viability with doxorubicin, CellTiter-Glo luminescence; at 10 µM; hits give high values
[4] = growth suppression of beta-catenin knockout HCT116, pilot screen, human colon tumor cells (AID 823;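 active means cell viability at or below a set limit in both duplicate runs, the limit being the all-compound median minus 4 SD, cut at about 23% in these data, passing the limit was not always enough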;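 further: 0% = wells killed by 20 µM Hyamine and 100% = untreated DMSO cell wells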); conditions: CellTiter-Glo, 60 h, at 10 µM, hits give low values
[5] = growth suppression of PTEN-deleted HCT116, pilot screen, cell-based, HCT116 clonal line, CellTiter-Glo (AID 824;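 active means viability at or below 27.92% in each of two runs, the all-compound median minus 4 SD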;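 further: 0% = 20 µM Hyamine control and 100% = vehicle cell control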); conditions: 60 h, at 10 µM, hits give low values
[6] = inhibitors of the yeast RAM network, pilot screen, dse1pr::URA3 reporter, 5-FOA selection (AID 869;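 active means inhibition over a set limit, the all-compound mean plus 3 SD, in both replicate runs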;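 further: 0% = DMSO wells with no growth and 100% = 10 µM 1-NA-PP1 with full growth; RAM network block rescues cells from 5-FOA so hits raise OD615 growth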); conditions: S. cerevisiae dse1pr::URA3 5-FOA growth, OD615, 2 d; at 10 µM; hits give high values; strain carries analog-sensitive mutant Cbk1 kinase
[7] = RAM signaling pathway blockade in yeast – S. cerevisiae, Pdr1DBD-CYC8 efflux-inhibited sensitized strain, primary screen (AID 1298);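 further: 0% = DMSO untreated cells without growth and 100% = 10 µM 1-NA-PP1 full growth; higher means more yeast growth rescued from 5-FOA killing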; conditions: S. cerevisiae cbk1-as DSE1-URA3 strain, 5-FOA growth OD615, 2 d; at 50 µM; hits give high values

COc1ccc2nc(NC(=O)C3COc4ccccc4O3)sc2c1 (configuration not stated)
inactive: growth inhibition [1] -5.73% | growth inhibition [2] -9.21% | viability increase [3] 2.25% | viability [4] 100% | viability [5] 91.7% | inhibition [6] 2.08% | RAM network inhibition [7] 2.86%

O=C(CSc1nccn1-c1ccc(Cl)cc1)NCc1ccc2c(c1)OCO2
inactive: growth inhibition [1] -14.6% | growth inhibition [2] -8.19% | viability increase [3] -0.8% | viability [4] 96.3% | viability [5] 89.5% | inhibition [6] 1.3% | RAM network inhibition [7] 2.26%

CCC(=O)N=c1sc2c(C)cc(C)cc2n1CC(=O)OC
inactive: growth inhibition [1] -9.96% | growth inhibition [2] -16.1% | viability increase [3] -0.83% | viability [4] 92.4% | viability [5] 88.7% | inhibition [6] 1.55% | RAM network inhibition [7] 2.76%

O=C(c1ccc2nc(N3CCCCC3)sc2c1)N1CCN(Cc2ccc3c(c2)OCO3)CC1
inactive: growth inhibition [1] 2.12% | growth inhibition [2] 1.62% | viability increase [3] 1.03% | viability [4] 54.2% | viability [5] 60.2% | inhibition [6] 0.76% | RAM network inhibition [7] 1.12%

C=CCOc1ccc(/C(O)=C2/C(=O)C(=O)N(CCCn3ccnc3)C2c2cccs2)cc1 (configuration not stated)
inactive: growth inhibition [1] -13.8% | growth inhibition [2] 0.445% | viability increase [3] 1.46% | viability [4] 95.2% | viability [5] 98.6% | inhibition [6] -0.285% | RAM network inhibition [7] 1.02%

CCN(CC)CCCN1C(=O)C(O)=C(C(=O)c2ccc(C)o2)C1c1cccs1 (configuration not stated)
inactive: growth inhibition [1] 0.37% | growth inhibition [2] -6.93% | viability increase [3] -4.04% | viability [4] 97.5% | viability [5] 96.2% | inhibition [6] 2.01% | RAM network inhibition [7] 2.8%

CCOc1ccc(C(=O)CCNC(Cc2cnc[nH]2)C(=O)O)cc1 (configuration not stated)
inactive: growth inhibition [1] 5.56% | growth inhibition [2] 8.23% | viability increase [3] -2.31% | viability [4] 95.1% | viability [5] 92.7% | inhibition [6] 2.15% | RAM network inhibition [7] 4.96%

O=C(NCc1ccccc1Cl)c1cnc2n(c1=O)CCS2
inactive: growth inhibition [1] 3.67% | growth inhibition [2] 0.685% | viability increase [3] -0.78% | viability [4] 99.9% | viability [5] 96.9% | inhibition [6] 0.995% | RAM network inhibition [7] -0.68%

O=C(CC1Oc2ccccc2NC1=O)NC1CC1 (configuration not stated)
inactive: growth inhibition [1] -1.45% | growth inhibition [2] -2.85% | viability increase [3] 0.91% | viability [4] 108% | viability [5] 93.5% | inhibition [6] 3.03% | RAM network inhibition [7] -0.05%

CCOc1ccc(N(CC(=O)NCC(C)C)S(C)(=O)=O)cc1
inactive: growth inhibition [1] 6.66% | growth inhibition [2] -4.28% | viability increase [3] -0.04% | viability [4] 98% | viability [5] 102% | inhibition [6] 0.96% | RAM network inhibition [7] 1.12%

Cc1cc(-c2ccccc2)n2ncc(C#N)c2n1
inactive: growth inhibition [1] -0.51% | growth inhibition [2] 2.26% | viability increase [3] -1.18% | viability [4] 103% | viability [5] 98.8% | inhibition [6] 1.17% | RAM network inhibition [7] 2.36%

COc1ccc(NC(=O)c2c(NC(=O)CNCc3ccco3)sc3c2CCC3)c(OC)c1
inactive: growth inhibition [1] -3.54% | growth inhibition [2] -19% | viability increase [3] -1.44% | viability [4] 88.7% | viability [5] 79.2% | inhibition [6] 1.43% | RAM network inhibition [7] 5.28%

CCOC(=O)C1CCN(C(=O)CN(c2ccc(OC)cc2)S(=O)(=O)c2c(C)nn(C)c2C)CC1
inactive: growth inhibition [1] -3.58% | growth inhibition [2] -3.18% | viability increase [3] -0.02% | viability [4] 98.7% | viability [5] 104% | inhibition [6] 1.46% | RAM network inhibition [7] 2.69%

COc1cc(SC)ccc1C(=O)Nc1ccc2c(c1)OCCO2
inactive: growth inhibition [1] -7.61% | growth inhibition [2] -4.97% | viability increase [3] -0.82% | viability [4] 67.1% | viability [5] 65.8% | inhibition [6] 1.18% | RAM network inhibition [7] -0.97%

CCOc1ccc(OCC)c(NS(=O)(=O)c2cccc3nsnc23)c1
inactive: growth inhibition [1] -13.8% | growth inhibition [2] -21.1% | viability increase [3] -2.5% | viability [4] 88.8% | viability [5] 98% | inhibition [6] 2.63% | RAM network inhibition [7] 3.41%

N#CC1=C2SCN(Cc3ccccc3)CN2C(=O)CC1c1cccs1 (configuration not stated)
inactive: growth inhibition [1] 9.16% | growth inhibition [2] 30.2% | viability increase [3] -2.91% | viability [4] 94.3% | viability [5] 86% | inhibition [6] 0.535% | RAM network inhibition [7] 4.04%

CCC(C)Sc1nc2c([nH]c3ccccc32)c(=O)n1C (configuration not stated)
inactive: growth inhibition [1] -16.9% | growth inhibition [2] -15.8% | viability increase [3] -4.85% | viability [4] 72.4% | viability [5] 70.6% | inhibition [6] 2.48% | RAM network inhibition [7] 3.48%

CC(=O)C1=C(C)NC(=O)NC1c1ccccc1 (configuration not stated)
inactive: growth inhibition [1] -7.36% | growth inhibition [2] -18.6% | viability increase [3] -2.61% | viability [4] 87.3% | viability [5] 91.5% | inhibition [6] 1.03% | RAM network inhibition [7] 5.38%

COc1cc2c(cc1OC)C(C(=O)Nc1ccc3c(c1)OCCO3)C(c1cccnc1)N(C)C2=O (configuration not stated)
inactive: growth inhibition [1] -4.64% | growth inhibition [2] -22.9% | viability increase [3] -6.9% | viability [4] 85.6% | viability [5] 87.9% | inhibition [6] 1.38% | RAM network inhibition [7] -0.57%

COc1ccc(S(=O)(=O)Cc2ccc(C(=O)NCc3ccc(F)cc3)o2)cc1
inactive: growth inhibition [1] -13.6% | growth inhibition [2] -14.1% | viability increase [3] -0.39% | viability [4] 92.2% | viability [5] 87.5% | inhibition [6] 0.735% | RAM network inhibition [7] 2.4%

CC(=O)Nc1cccc(N(C)C)c1
inactive: growth inhibition [1] 3.45% | growth inhibition [2] 5.4% | viability increase [3] -0.76% | viability [4] 96.1% | viability [5] 105% | inhibition [6] 1.44% | RAM network inhibition [7] 1.55%

CN1CCN(C(=O)C2CC(=O)N(c3ccc(F)c(Cl)c3)C2)CC1 (configuration not stated)
inactive: growth inhibition [1] -6.12% | growth inhibition [2] -6.44% | viability increase [3] -0.63% | viability [4] 96% | viability [5] 95.9% | inhibition [6] 2.12% | RAM network inhibition [7] 3.12%

O=C(NCc1ccc(Cl)cc1)c1cccnc1
inactive: growth inhibition [1] -1.45% | growth inhibition [2] 9.27% | viability increase [3] -0.63% | viability [4] 92.8% | viability [5] 93.6% | inhibition [6] 1.8% | RAM network inhibition [7] 0.15%

NC(=O)c1sc(=S)n(-c2ccc(Br)cc2)c1N
inactive: growth inhibition [1] -6.66% | growth inhibition [2] 0.735% | viability increase [3] -4.05% | viability [4] 97.7% | viability [5] 83.7% | inhibition [6] 1.51% | RAM network inhibition [7] 2.48%

COc1ccc(C2C(C(=O)Nc3cccc(C)n3)c3ccccc3C(=O)N2C)cc1OC (configuration not stated)
inactive: growth inhibition [1] 5.62% | growth inhibition [2] 5.49% | viability increase [3] -1.04% | viability [4] 103% | viability [5] 99.6% | inhibition [6] -0.04% | RAM network inhibition [7] 3.5%

c1ccc2c(c1)nc1n2CCN1CCNC1CCCCC1
inactive: growth inhibition [1] -11.4% | growth inhibition [2] -11.7% | viability increase [3] -1.96% | viability [4] 94.2% | viability [5] 98.6% | inhibition [6] 0.065% | RAM network inhibition [7] 1.2%

CC1=C(C(=O)OCC2CCCO2)C(c2ccncc2)C2=C(CCCC2=O)N1 (configuration not stated)
inactive: growth inhibition [1] -16.7% | growth inhibition [2] -8.36% | viability increase [3] -1.77% | viability [4] 98.9% | viability [5] 98.1% | inhibition [6] 2.9% | RAM network inhibition [7] 1.82%

Cn1c(NC(=O)c2ccc(C(C)(C)C)cc2)cc(=O)n(C)c1=O
inactive: growth inhibition [1] -2.62% | growth inhibition [2] -6.46% | viability increase [3] -2.04% | viability [4] 91.1% | viability [5] 96.5% | inhibition [6] 1.97% | RAM network inhibition [7] 1.63%

O=C(C1CCN(S(=O)(=O)c2cccc3cccnc23)CC1)N1CC=C(c2ccccc2)CC1
inactive: growth inhibition [1] 6.34% | growth inhibition [2] 9.98% | viability increase [3] -2.61% | viability [4] 79.9% | viability [5] 83% | inhibition [6] 1.93% | RAM network inhibition [7] 2.07%

COC(=O)c1c(NC(=O)CCCC(=O)O)sc(C)c1C
inactive: growth inhibition [1] -6.98% | growth inhibition [2] 3.54% | viability increase [3] -3.07% | viability [4] 91.8% | viability [5] 87.9% | inhibition [6] 0.305% | RAM network inhibition [7] 3.63%

CCC(C)Nc1ncnc2c1cnn2Cc1ccc(Cl)cc1 (configuration not stated)
inactive: growth inhibition [1] -13.7% | growth inhibition [2] -18.8% | viability increase [3] 6.18% | viability [4] 85.5% | viability [5] 86.7% | inhibition [6] -0.295% | RAM network inhibition [7] 2.14%

CCOc1ccc(N(CC(=O)N2CCCC2)S(=O)(=O)c2c(C)noc2C)cc1
inactive: growth inhibition [1] -10.4% | growth inhibition [2] 3.47% | viability increase [3] -1.24% | viability [4] 98.3% | viability [5] 95.6% | inhibition [6] 1.08% | RAM network inhibition [7] 10.7%

COc1ccc(S(=O)(=O)Cc2ccc(C(=O)N3CCC(C(N)=O)CC3)o2)cc1
inactive: growth inhibition [1] -3.35% | growth inhibition [2] 0.07% | viability increase [3] -0.31% | viability [4] 76% | viability [5] 93.5% | inhibition [6] 2.22% | RAM network inhibition [7] 4.37%

CN(C(=O)CSc1nc(N)nn1-c1ccccc1)c1ccccc1
inactive: growth inhibition [1] -7.03% | growth inhibition [2] 4.13% | viability increase [3] -0.53% | viability [4] 104% | viability [5] 99% | inhibition [6] 0.325% | RAM network inhibition [7] 2.3%

CC1CCCC(NC(=O)CSc2nnnn2C)C1C (configuration not stated)
inactive: growth inhibition [1] -6.17% | growth inhibition [2] -10.1% | viability increase [3] 1.61% | viability [4] 95.5% | viability [5] 101% | inhibition [6] 1.29% | RAM network inhibition [7] 2.27%

COc1ccc(S(=O)(=O)N2CCC(C(=O)NCCC3=CCCCC3)CC2)cc1OC
inactive: growth inhibition [1] -5.45% | growth inhibition [2] -0.575% | viability increase [3] -0.8% | viability [4] 96.2% | viability [5] 96.9% | inhibition [6] 1.67% | RAM network inhibition [7] 4.24%
